Active and inactive are the calls of the source. The rule behind the calls is not given here.
What was measured:
[1] = target: T1, 3-hydroxyacyl-CoA dehydrogenase type-2 (Mus musculus, UniProt O08756); assay: Inhibition of recombinant mouse full-length 17beta-HSD10 (2 to 261 residues) assessed as reduction in transformation of [3H]-ALLOP to 5alpha-DHP after 48 hrs in presence of 1 mM NAD+ cofactor by liquid scintillation counting method
T1 sequence (O08756 whole entry): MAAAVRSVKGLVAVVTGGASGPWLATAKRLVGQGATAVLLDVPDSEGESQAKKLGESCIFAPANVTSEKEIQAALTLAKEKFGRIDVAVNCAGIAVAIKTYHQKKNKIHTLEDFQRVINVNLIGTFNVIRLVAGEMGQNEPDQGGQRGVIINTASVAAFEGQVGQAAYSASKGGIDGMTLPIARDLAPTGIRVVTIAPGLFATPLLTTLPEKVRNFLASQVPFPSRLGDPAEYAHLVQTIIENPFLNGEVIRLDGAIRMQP
How it was run: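 Purified 17β-HSD10 (400 ng/mL), 1 mM NAD⁺, 1 μM [³H]-ALLOP/ALLOP (1:99), 48 h incubation. Oxidation to 5α-DHP was measured over a range of inhibitor concentrations to build inhibition curves and estimate IC50. Results are mean ± SEM.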

[2] = target: T1, 3-hydroxyacyl-CoA dehydrogenase type-2; assay: Inhibition of recombinant mouse full-length 17beta-HSD10 (2 to 261 residues) assessed as reduction in transformation of [14C]-E2 to E1 after 48 hrs in presence of 1 mM NAD+ cofactor by liquid scintillation counting method
How it was run: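 Purified 17β-HSD10 at 400 ng/mL with 1 mM NAD⁺ and substrate [¹⁴C]-E2/E2 (1:9) at 1 μM total, incubated 48 h. E2-to-E1 oxidation was followed with radiolabel. Percent inhibition over a dose range was used for dose-response curves and IC50 estimation. Results are mean ± SEM.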

[3] = target: T2, 3-hydroxyacyl-CoA dehydrogenase type-2 (Mus musculus) (UniProt O08756); assay: Inhibition of recombinant mouse full-length 17beta-HSD10 (2 to 261 residues) assessed as reduction in transformation of [14C]-E2 to E1 at 300 uM after 48 hrs in presence of 1 mM NAD+ cofactor by liquid scintillation counting method relative to control
T2 sequence (whole entry): T1 sequence (O08756 whole entry)
How it was run: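 Single-concentration screen at 300 μM inhibitor. Purified 17β-HSD10 (400 ng/mL), 1 mM NAD⁺, 1 μM [¹⁴C]-E2/E2 (1:9), 48 h incubation. E2-to-E1 conversion was measured and inhibition expressed relative to uninhibited transformation. Results are mean ± SEM.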

[4] = Octanol/water partition co-efficient, log P of the compound; format: physicochemical
How it was run: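 Octanol/water partition coefficient calculated in silico, not measured.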

[5] = target: T2, 3-hydroxyacyl-CoA dehydrogenase type-2 (Mus musculus); assay: Inhibition of recombinant mouse full-length 17beta-HSD10 (2 to 261 residues) assessed as reduction in transformation of [3H]-ALLOP to 5alpha-DHP at 100 uM after 48 hrs in presence of 1 mM NAD+ cofactor by liquid scintillation counting method relative to control
How it was run: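 Screen at 100 μM inhibitor, 48 h, with 400 ng/mL purified enzyme, 1 mM NAD⁺ and 1 μM [³H]-ALLOP/ALLOP (1:99). ALLOP-to-5α-DHP conversion was expressed as % inhibition versus the no-inhibitor transformation. Results are mean ± SEM.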

[6] = target: T2, 3-hydroxyacyl-CoA dehydrogenase type-2 (Mus musculus); assay: Inhibition of recombinant mouse full-length 17beta-HSD10 (2 to 261 residues) assessed as reduction in transformation of [14C]-E2 to E1 at 100 uM after 48 hrs in presence of 1 mM NAD+ cofactor by liquid scintillation counting method
[7] = Blood-brain transfer coefficient in mouse administered via perfusion; format: ADME, tissue-based; conditions: in vivo, other
[8] = Effect on mouse brain penetration assessed as [14C]-sucrose uptake administered via perfusion; format: ADME, tissue-based; conditions: in vivo
[9] = Solubility of the compound at 600 to 1000 uM; format: physicochemical

Row | SMILES | IC50 [1] | IC50 [2] | inhibition [3] | logP [4] | inhibition [5] | inhibition [6] | Kin [7] | Activity [8] | solubility [9]
1 | COc1cccc(CN2CCN(C[C@@]3(O)CC[C@@]4(C)[C@@H](CC[C@@H]5[C@@H]4CC[C@]4(C)[C@H](O)CC[C@@H]54)C3)CC2)c1 | 235 µM | 610 µM | 31.7% | 4.67 | 41.7% | inactive | – | – | –
2 | CCN(C)S(=O)(=O)N1CCN(C[C@@]2(O)CC[C@@]3(C)[C@@H](CC[C@@H]4[C@@H]3CC[C@]3(C)C(=O)CC[C@@H]43)C2)CC1 | – | – | 10.2% | 2.97 | 0% | inactive | – | – | –
3 | COc1cccc(CN2CCN(C[C@@]3(O)CC[C@@]4(C)[C@@H](CC[C@@H]5[C@@H]4CC[C@]4(C)C(=O)C(C)(C)C[C@@H]54)C3)CC2)c1 | – | – | 24.6% | 5.57 | 11.1% | inactive | – | – | –
4 | COc1cccc(CN2CCN(C[C@@]3(O)CC[C@@]4(C)[C@@H](CC[C@@H]5[C@@H]4CC[C@]4(C)[C@@H](O)CC[C@@H]54)C3)CC2)c1 | – | – | 13.7% | 4.67 | 0% | inactive | – | – | –
5 | CN1C(=O)CN=C(c2ccccc2)c2cc(Cl)ccc21 [DIAZEPAM] | – | – | – | – | – | – | 50 to 60 µL/s/g | – | –
6 | C[C@]12CC[C@](O)(CN3CCN(C(=O)c4ccc(-c5ccccc5)cc4)CC3)C[C@@H]1CC[C@@H]1[C@@H]2CC[C@]2(C)C(=O)CC[C@@H]12 | – | – | 29.4% | 5.3 | 19.3% | inactive | – | – | –
7 | CN(C)S(=O)(=O)c1ccc(NC(=S)N2CCN(C[C@@]3(O)CC[C@@]4(C)[C@@H](CC[C@@H]5[C@@H]4CC[C@]4(C)C(=O)CC[C@@H]54)C3)CC2)cc1 | – | – | 0.3% | 3.32 | 13.3% | inactive | – | – | –
8 | C[C@]12CC[C@](O)(CN3CCN(Cc4cnc5ccccc5c4)CC3)C[C@@H]1CC[C@@H]1[C@@H]2CC[C@]2(C)C(=O)CC[C@@H]12 | – | – | 36.1% | 4.58 | 15.2% | inactive | – | – | –
9 | C[C@]12CC[C@@H]3c4ccc(O)cc4CC[C@H]3[C@@H]1CC[C@@H]2O [ESTRADIOL] | 770 µM | 155 µM | – | – | – | – | – | – | –
10 | CC(=O)c1cccc(C(=O)N2CCN(C[C@@]3(O)CC[C@@]4(C)[C@@H](CC[C@@H]5[C@@H]4CC[C@]4(C)C(=O)CC[C@@H]54)C3)CC2)c1 | – | – | – | 3.85 | 5% | inactive | – | – | –
11 | COc1cccc(CN2CCN(C[C@@]3(O)CC[C@@]4(C)[C@@H](CC[C@@H]5[C@@H]4CC[C@]4(C)C(=O)CC[C@@H]54)C3)CC2)c1 | 985 µM | 710 µM | 30% | 4.43 | 14.7% | inactive | 13.8 to 32.7 µL/s/g | Non-Toxic | –
12 | C#C[C@]1(O)CC[C@H]2[C@@H]3CC[C@H]4C[C@@](O)(CN5CCN(Cc6cccc(OC)c6)CC5)CC[C@]4(C)[C@H]3CC[C@@]21C | – | – | 44.5% | 4.93 | 20% | inactive | – | – | –
13 | C[C@]12CC[C@](O)(CN3CCN(C(=S)NCc4cccc(C(F)(F)F)c4)CC3)C[C@@H]1CC[C@@H]1[C@@H]2CC[C@]2(C)C(=O)CC[C@@H]12 | – | – | 8.5% | 3.85 | 34.2% | inactive | – | – | –
14 | Cc1cc(C)cc(C(=O)N2CCN(C[C@@]3(O)CC[C@@]4(C)[C@@H](CC[C@@H]5[C@@H]4CC[C@]4(C)C(=O)CC[C@@H]54)C3)CC2)c1 | – | – | – | 4.86 | 1.5% | inactive | – | – | –
15 | COc1cccc(CN2CCN(C[C@@]3(O)CC[C@@]4(C)[C@@H](CC[C@@H]5[C@@H]4CC[C@@]4(C)[C@H]5CC[C@]4(C)O)C3)CC2)c1 | – | – | 22.6% | 5.06 | 21.9% | inactive | – | – | –
16 | C[C@]12CC[C@](O)(CN3CCN(C(=O)c4ccc(C(=O)c5ccccc5)cc4)CC3)C[C@@H]1CC[C@@H]1[C@@H]2CC[C@]2(C)C(=O)CC[C@@H]12 | – | – | 58.8% | 4.99 | 8% | inactive | – | – | –
17 | COc1cc(CN2CCN(C[C@@]3(O)CC[C@@]4(C)[C@@H](CC[C@@H]5[C@@H]4CC[C@]4(C)C(=O)CC[C@@H]54)C3)CC2)ccc1C | – | – | 31% | 4.72 | 12.5% | inactive | – | – | –
18 | COc1cccc(CN2CCN(C[C@@]3(O)CC[C@@]4(C)[C@@H](CC[C@@H]5[C@@H]4CC[C@@]4(C)[C@H]5CCC4(F)F)C3)CC2)c1 | – | – | 13.3% | 5.57 | 38.6% | inactive | – | – | Insoluble
